Measured values published in ChEMBL document CHEMBL5149984, “Discovery of HN37 as a Potent and Chemically Stable Antiepileptic Drug Candidate” (J Med Chem, 2021).

Assays:
[1] = biological target: T1, Potassium voltage-gated channel subfamily KQT member 2/member 3 (Rattus norvegicus) (UniProt O88943+O88944); assay: Agonist activity at rat KCNQ2/3 channel expressed in CHO cells assessed as amplitude change of outward current at 10 uM by patch clamp method; format: cell-based; conditions: filed as agonist
Method in brief: (§1)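 Whole-cell patch clamp at room temperature on CHO cells (DMEM/F12, 10% FBS) transiently co-transfected with EGFP and hKCNQ1, rKCNQ2, rKCNQ3 A278T, hKCNQ4 or hKCNQ5; KCNQ2/3 at 1:1 cDNA ratio. Pipette solution 145 mM KCl, 5 mM MgATP, pH 7.3; bath 140 mM NaCl, 5 mM KCl, pH 7.4, under perfusion. V1/2 from Boltzmann fits; I/I0 is current amplitude with versus without compound; n = 4−6.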

[2] = Neurotoxicity in Kunming mouse assessed as motor impairment rate at 150 mg/kg, po after 1 hr by rotarod test; format: toxicity, organism-based; conditions: in vivo
Method in brief: (§2)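 Male KM mice dosed intragastrically with compound freshly suspended in 0.5% CMC-Na. Rotarod performance scored 1 h after dosing as the fraction of animals showing motor impairment. Fisher's exact test versus vehicle; TD50 from nonlinear dose−response fit.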

[3] = biological target: T2, Potassium voltage-gated channel subfamily KQT member 4 (Homo sapiens) (UniProt P56696); assay: Agonist activity at human KCNQ4 channel expressed in CHO cells assessed as amplitude change of outward current at 0.1 uM by patch clamp method; format: cell-based; conditions: filed as agonist; method in brief: as §1
T2 sequence (whole entry): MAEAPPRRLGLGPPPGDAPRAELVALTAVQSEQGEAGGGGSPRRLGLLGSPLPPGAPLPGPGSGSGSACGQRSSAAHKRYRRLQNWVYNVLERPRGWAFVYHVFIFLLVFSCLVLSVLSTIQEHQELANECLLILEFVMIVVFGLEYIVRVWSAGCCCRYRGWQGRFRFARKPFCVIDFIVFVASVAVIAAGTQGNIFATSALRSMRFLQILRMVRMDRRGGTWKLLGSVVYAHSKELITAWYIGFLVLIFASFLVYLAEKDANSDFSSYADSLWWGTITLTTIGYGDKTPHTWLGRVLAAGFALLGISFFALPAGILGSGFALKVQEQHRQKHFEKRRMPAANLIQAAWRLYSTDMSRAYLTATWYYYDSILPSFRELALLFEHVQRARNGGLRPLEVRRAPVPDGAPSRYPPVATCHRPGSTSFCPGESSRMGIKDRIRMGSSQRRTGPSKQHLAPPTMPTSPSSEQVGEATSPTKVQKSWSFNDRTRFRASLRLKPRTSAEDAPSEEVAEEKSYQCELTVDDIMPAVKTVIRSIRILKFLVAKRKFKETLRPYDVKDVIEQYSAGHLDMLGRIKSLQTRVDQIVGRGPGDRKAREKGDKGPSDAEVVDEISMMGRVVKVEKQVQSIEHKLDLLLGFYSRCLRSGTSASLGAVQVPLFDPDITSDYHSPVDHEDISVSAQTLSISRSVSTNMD

[4] = Metabolic stability in human liver microsomes assessed as half life; format: ADME, Microsome
[5] = Neurotoxicity in Kunming mouse assessed as motor impairment rate at 90 mg/kg, po after 1 hr by rotarod test; format: toxicity, organism-based; conditions: in vivo; method in brief: as §2
CYP2D6 = CYP2D6 (Homo sapiens, UniProt P10635); assay: Ratio of IC50 for human liver microsome CYP2D6 in absence of NADPH to IC50 for human liver microsome CYP2D6 in presence of NADPH; conditions: liver microsomes, read-out: Ratio IC50
CYP2D6, sequence (P10635 whole entry): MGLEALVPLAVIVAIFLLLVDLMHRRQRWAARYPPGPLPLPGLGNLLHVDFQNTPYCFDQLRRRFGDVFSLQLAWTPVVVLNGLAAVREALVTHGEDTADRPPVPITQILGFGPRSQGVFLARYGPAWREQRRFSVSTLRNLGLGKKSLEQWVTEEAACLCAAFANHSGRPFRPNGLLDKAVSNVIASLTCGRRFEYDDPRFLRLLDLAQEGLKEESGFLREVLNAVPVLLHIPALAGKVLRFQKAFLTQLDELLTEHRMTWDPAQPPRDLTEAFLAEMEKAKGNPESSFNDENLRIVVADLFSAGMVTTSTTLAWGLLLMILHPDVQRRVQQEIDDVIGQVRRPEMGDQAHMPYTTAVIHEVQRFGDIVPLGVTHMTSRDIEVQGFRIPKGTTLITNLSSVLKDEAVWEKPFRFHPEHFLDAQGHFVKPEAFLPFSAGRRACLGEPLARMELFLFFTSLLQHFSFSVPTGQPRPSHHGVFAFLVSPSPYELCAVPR

[6] = Cmax in Kunming mouse brain at 5 mg/kg, po measured upto 24 hrs by LC-MS/MS method; format: ADME, organism-based; set-up: dose 5 mg/kg, time < 24 hrs, route po
Method in brief: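 KM male mice (18−24 g), fasted 12 h before and 2 h after dosing. HN37 given orally at 5 mg/kg in 5% DMSO/5% Tween 80/90% saline, or iv at 2 mg/kg after dilution in saline with 1% Tween 80; n = 3 per time point. Blood sampled 0.25–24 h (from 0.083 h after iv); whole brain taken after oral dosing. Plasma and brain extracted with acetonitrile, quantified by LC−MS/MS; AUC0−t by trapezoidal method.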

[7] = Metabolic stability in monkey liver microsomes assessed as intrinsic clearance; format: ADME, Macaca mulatta, Microsome; conditions: rhesus monkey, read-out: CLH
[8] = Ratio of TC50 for Kunming mouse to EC50 for anticonvulsant activity in Kunming mouse; format: toxicity
Method in brief: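 Male KM mice dosed orally in 0.5% CMC-Na and killed straight after the 1 h MES or rotarod test. Brain and plasma levels measured by LC−MS/MS. EC50 and TC50 fitted by nonlinear regression of protection or motor impairment against mean brain concentration; ratio = TC50,brain/EC50,brain.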

[9] = Cmax in Sprague-Dawley rat brain at 6 mg/kg, po measured upto 24 hrs by LC-MS/MS method; format: ADME, organism-based; set-up: time < 24 hrs, dose 6 mg/kg, route po
Method in brief: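 Male SD rats (180−220 g) given single oral doses of 2, 6 and 20 mg/kg; handled as in the mouse PK study (fasted 12 h before and 2 h after dosing, 5% DMSO/5% Tween 80/90% saline formulation). In a separate 6 mg/kg p.o. set, blood and brain were sampled together. Plasma and brain levels by LC−MS/MS.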

[10] = biological target: T1, Potassium voltage-gated channel subfamily KQT member 2/member 3 (Rattus norvegicus); assay: Agonist activity at rat KCNQ2/3 channel expressed in CHO cells assessed as amplitude change of outward current at 0.1 uM by patch clamp method; format: cell-based; conditions: filed as agonist; method in brief: as §1
[11] = Drug concentration in Kunming mouse brain at 5 mg/kg; format: ADME, organism-based; conditions: in vivo, read-out: Ct
Method in brief: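 Male KM mice (18−24 g) fasted 12 h before and 2 h after dosing, given 5 mg/kg orally in 5% DMSO/5% Tween 80/90% normal saline (n = 3 per time point). Aortic blood taken at 0.25–24 h and whole brain collected. Acetonitrile extraction with internal standard, then LC−MS/MS. Bioavailability calculated against the 2 mg/kg i.v. arm.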

[12] = Tmax in Sprague-Dawley rat brain at 6 mg/kg, po measured upto 24 hrs by LC-MS/MS method; format: ADME, organism-based
Method in brief: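 Male SD rats (180–220 g) dosed orally at 2, 6 and 20 mg/kg, handled like the mice: fasting, 5% DMSO/5% Tween 80/saline vehicle, acetonitrile extraction, LC-MS/MS of plasma. In a separate set at 6 mg/kg p.o., blood and brain were sampled together.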

Mus musculus = assay: Anticonvulsant activity in MES induced Kunming mouse model of seizure at 2.5 mg/kg, po after 0.25 to 2 hr; format: functional; conditions: time 0.25-2 hrs
Method in brief: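 MES test in male KM mice. Compounds freshly suspended in 0.5% CMC-Na and given by gavage at 20 mL/kg; 160 V stimulus through ear clips. Protection scored as absence of hindlimb tonic extension; time course at 0.25, 0.5, 1 and 2 h, otherwise tested at 1 h. ED50 from dose−response by nonlinear regression; Fisher's exact test versus vehicle.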

[13] = Metabolic stability in dog liver microsomes assessed as intrinsic clearance; format: ADME, Canis lupus familiaris, Microsome; conditions: read-out: CLH

| Structure (SMILES) | Activity [1] | Activity [2] [%] | Activity [3] | half-life [4] [min] | Activity [5] [%] | IC50 shift (CYP2D6) | Cmax [6] [ng/mL] | CLint scaled [7] [mL/min/kg] | selectivity ratio [8] | Cmax [9] [ng/mL] | Activity [10] | concentration [11] [nM] | Tmax [12] [min] | Activity (Mus musculus) [%] | CLint scaled [13] [mL/min/kg] |
| --- | --- | --- | --- | --- | --- | --- | --- | --- | --- | --- | --- | --- | --- | --- | --- |
| CCOC(=O)Nc1ccc(NCc2ccc(F)cc2)cc1N [EZOGABINE] | 1.97 |  |  |  |  |  |  |  |  |  |  |  |  |  |  |
| C#CCN(Cc1ccc(F)cc1)c1cc(C)c(NC(=O)OC)c(C)c1 |  | 87.5 | 3.76 | 27.7 | 62.5 | < 1.5 | 263 | 112 | 49.6 | 578 | 2.77 | 120 | 15 | 40 | 97.2 |
